Results as given in ChEMBL document CHEMBL1124215, “Improved delivery through biological membranes. 26. Design, synthesis, and pharmacological activity of a novel chemical delivery system for beta-adrenergic blocking agents” (1988).
Calls of active or inactive are those of the source. The rule behind the calls is not given here.

Legend:
Oryctolagus cuniculus [1] = test: Effect on IOP of rabbits 2 hr after administration (1%); assay type: functional
How it was run: (§1)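 IOP was read by pneumatonometer in unrestrained, unanesthetized rabbits after local propacaine drops. Drug was given as a 1% or 2.5% solution in pH 7.4 buffer or saline to both eyes, at least four rabbits per group; controls (at least three) received carrier only. Readings were taken at 30 and 60 min and at 2, 3, 4, 6 and 8 h. Values are mean ± SE; Student's t test.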

Oryctolagus cuniculus [2] = test: Effect on IOP of rabbits 0 min after administration (1%); assay type: functional; how it was run: as §1
Oryctolagus cuniculus [3] = test: Percentage change of IOP in rabbits after 0 min administration (1%) of compound; assay type: functional; how it was run: as §1
Oryctolagus cuniculus [4] = test: Percentage change of IOP in rabbits after 5 hr administration (1%) of compound; assay type: functional
How it was run: (§2)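 Rabbits received 1% or 2.5% drug solution in pH 7.4 buffer or saline in both eyes, at least four per group. A control group of at least three rabbits received carrier only. IOP was read by pneumatonometer in unrestrained, unanesthetized animals after one drop of 0.5% propacaine diluted 1:2 with saline. Readings were taken at 30 and 60 min and at 2–8 h. Values are mean ± SE, with significance by Student's t test.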

Oryctolagus cuniculus [5] = test: Percentage change of IOP in rabbits after 2 hr administration (1%) of compound; assay type: functional; how it was run: as §1
Oryctolagus cuniculus [6] = test: Percentage change of IOP in rabbits after 30 min administration (1%) of compound; assay type: functional; how it was run: as §2
Oryctolagus cuniculus [7] = test: Percentage change of IOP in rabbits after 1 hr administration (1%) of compound; assay type: functional; how it was run: as §1
Oryctolagus cuniculus [8] = test: Effect on IOP of rabbits 30 mins after administration (1%); assay type: functional; how it was run: as §1
Oryctolagus cuniculus [9] = test: Percentage change of IOP in rabbits after 3h administration (1%) of compound; assay type: functional; how it was run: as §2
Oryctolagus cuniculus [10] = test: Percentage change of IOP in rabbits after 6 hr administration (1%) of compound; assay type: functional; how it was run: as §2
Oryctolagus cuniculus [11] = test: Effect on IOP of rabbits 4 hr after administration (1%); assay type: functional; how it was run: as §1
Oryctolagus cuniculus [12] = test: Percentage change of IOP in rabbits after 8 hr administration (1%) of compound; assay type: functional; how it was run: as §2
Oryctolagus cuniculus [13] = test: Effect on IOP of rabbits 6 hr after administration (1%); assay type: functional; how it was run: as §1
Oryctolagus cuniculus [14] = test: Effect on IOP of rabbits 3h after administration (1%); assay type: functional; how it was run: as §1
Oryctolagus cuniculus [15] = test: Effect on IOP of rabbits 5 hr after administration (1%); assay type: functional
Oryctolagus cuniculus [16] = test: Effect on IOP of rabbits 1 hr after administration (1%); assay type: functional; how it was run: as §1
Oryctolagus cuniculus [17] = test: Percentage change of IOP in rabbits after 4 hr administration (1%) of compound; assay type: functional; how it was run: as §2
Oryctolagus cuniculus [18] = test: Effect on IOP of rabbits 30 mins after administration (2.5%); assay type: functional; how it was run: as §1
Oryctolagus cuniculus [19] = test: Effect on IOP of rabbits 60 mins after administration (2.5%); assay type: functional; how it was run: as §1
Oryctolagus cuniculus [20] = test: Concentration of propranolone oxime in cornea of rabbit after 30 min administration of compound; N/A= no oxime can be present after administration of propranolone hydrochloride; assay type: functional, organism-based
How it was run: (§3)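 Adult male New Zealand albino rabbits (2.5–3.5 kg), at least four per time point. 100 µL of a 1% solution in saline was instilled topically into both eyes. Animals were killed at 30, 60 or 120 min. Cornea and iris-ciliary body were homogenized in methanol to 10% homogenates and deproteinized by centrifugation. Aqueous humor was analysed undiluted. HPLC was calibrated against spiked control-rabbit tissue. Values are mean ± SE, µg/g.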

Oryctolagus cuniculus [21] = test: Concentration of propranolone oxime in cornea of rabbit after 120 min administration of compound; N/A= no oxime can be present after administration of propranolone hydrochloride; assay type: functional, organism-based; how it was run: as §3
Oryctolagus cuniculus [22] = test: Percentage change of IOP in rabbits after 4 hr administration (2.5%) of compound; assay type: functional; how it was run: as §2
Oryctolagus cuniculus [23] = test: Effect on IOP of rabbits 4 hr after administration (2.5%); assay type: functional; how it was run: as §1
Oryctolagus cuniculus [24] = test: Effect on IOP of rabbits 6 hr min after administration (1%); assay type: functional; how it was run: as §1
Oryctolagus cuniculus [25] = test: Concentration in aqueous humor of rabbit after 60 min administration of compound; assay type: functional, organism-based; details: Aqueous humor of eyeball; how it was run: as §3
Oryctolagus cuniculus [26] = test: Effect on IOP of rabbits 6 hr min after administration (2.5%); assay type: functional; how it was run: as §1
Oryctolagus cuniculus [27] = test: Concentration in aqueous humor of rabbit after 30 min administration of compound; assay type: functional, organism-based; details: Aqueous humor of eyeball; how it was run: as §3
Oryctolagus cuniculus [28] = test: Concentration in iris-ciliary body of rabbit after 30 min administration of compound; assay type: functional, organism-based; how it was run: as §3
Oryctolagus cuniculus [29] = test: Percentage change of IOP in rabbits after 2 hr administration (2.5%) of compound; assay type: functional; how it was run: as §1
Oryctolagus cuniculus [30] = test: Percentage change of IOP in rabbits after 60 min administration (1%) of compound; assay type: functional; how it was run: as §2
Oryctolagus cuniculus [31] = test: Concentration of propranolone oxime in iris-ciliary body of rabbit after 30 min administration of compound; N/A= no oxime can be present after administration of propranolone hydrochloride; assay type: functional, organism-based; how it was run: as §3
Oryctolagus cuniculus [32] = test: Percentage change of IOP in rabbits after 0 min administration (2.5%) of compound; assay type: functional; how it was run: as §1
Oryctolagus cuniculus [33] = test: Concentration in cornea of rabbit after 30 min administration of compound; assay type: functional, organism-based; how it was run: as §3
Oryctolagus cuniculus [34] = test: Effect on IOP of rabbits 2 hr after administration (2.5%); assay type: functional; how it was run: as §1
Oryctolagus cuniculus [35] = test: Concentration of propranolone oxime in cornea of rabbit after 60 min administration of compound; N/A= no oxime can be present after administration of propranolone hydrochloride; assay type: functional, organism-based; how it was run: as §3
Oryctolagus cuniculus [36] = test: Effect on IOP of rabbits 60 min after administration (1%); assay type: functional; how it was run: as §1
Oryctolagus cuniculus [37] = test: Percentage change of IOP in rabbits after 30 min administration (2.5%) of compound; assay type: functional; how it was run: as §2
Oryctolagus cuniculus [38] = test: Concentration of propranolone oxime in aqueous humor of rabbit after 30 min administration of compound; N/A= no oxime can be present after administration of propranolone hydrochloride; assay type: functional, organism-based; details: Aqueous humor of eyeball; how it was run: as §3
Oryctolagus cuniculus [39] = test: Percentage change of IOP in rabbits after 6 hr administration (2.5%) of compound; assay type: functional; how it was run: as §2
Oryctolagus cuniculus [40] = test: Effect on IOP of rabbits 8 hr min after administration (1%); assay type: functional; how it was run: as §1
Oryctolagus cuniculus [41] = test: Concentration in cornea of rabbit after 60 min administration of compound; assay type: functional, organism-based; how it was run: as §3
Oryctolagus cuniculus [42] = test: Percentage change of IOP in rabbits after 60 min administration (2.5%) of compound; assay type: functional; how it was run: as §2
Oryctolagus cuniculus [43] = test: Concentration of propranolone oxime in iris-ciliary body of rabbit after 120 min administration of compound; N/A= no oxime can be present after administration of propranolone hydrochloride; assay type: functional, organism-based; how it was run: as §3
Oryctolagus cuniculus [44] = test: Percentage change of IOP in rabbits after 8 hr administration (2.5%) of compound; assay type: functional; how it was run: as §2
Oryctolagus cuniculus [45] = test: Effect on IOP of rabbits 3h after administration (2.5%); assay type: functional; how it was run: as §1
Oryctolagus cuniculus [46] = test: Concentration of propranolone oxime in aqueous humor of rabbit after 120 min administration of compound; N/A= no oxime can be present after administration of propranolone hydrochloride; assay type: functional, organism-based; details: Aqueous humor of eyeball; how it was run: as §3
Oryctolagus cuniculus [47] = test: Concentration of propranolone oxime in aqueous humor of rabbit after 60 min administration of compound; N/A= no oxime can be present after administration of propranolone hydrochloride; assay type: functional, organism-based; details: Aqueous humor of eyeball; how it was run: as §3
Oryctolagus cuniculus [48] = test: Effect on IOP of rabbits 8 hr min after administration (2.5%); assay type: functional; how it was run: as §1
Oryctolagus cuniculus [49] = test: Percentage change of IOP in rabbits after 3h administration (2.5%) of compound; assay type: functional; how it was run: as §2
Oryctolagus cuniculus [50] = test: Effect on IOP of rabbits 0 min after administration (2.5%); assay type: functional; how it was run: as §1
Oryctolagus cuniculus [51] = test: Concentration of propranolone oxime in iris-ciliary body of rabbit after 60 min administration of compound; N/A= no oxime can be present after administration of propranolone hydrochloride; assay type: functional, organism-based; how it was run: as §3

## CC(C)(C)NC[C@H](O)COc1nsnc1N1CCOCC1 (stereo in doubt; 1b) [TIMOLOL]
Oryctolagus cuniculus [1]
  IOP: 27.21 mmHg
Oryctolagus cuniculus [2]
  IOP: 29.19 mmHg
Oryctolagus cuniculus [3]
  Change: 0%
Oryctolagus cuniculus [4]
  Change: 16.9%
Oryctolagus cuniculus [5]
  Change: 6.78%
Oryctolagus cuniculus [6]
  Change: >-10.93%
Oryctolagus cuniculus [7]
  Change: 6.65%
Oryctolagus cuniculus [8]
  IOP: 26 mmHg
Oryctolagus cuniculus [9]
  Change: 14.3%
Oryctolagus cuniculus [10]
  Change: 12.4%
Oryctolagus cuniculus [11]
  IOP: 24.88 mmHg
Oryctolagus cuniculus [12]
  Change: >9.8%
Oryctolagus cuniculus [13]
  IOP: 25.58 mmHg
Oryctolagus cuniculus [14]
  IOP: 25 mmHg
Oryctolagus cuniculus [15]
  IOP: 24.25 mmHg
Oryctolagus cuniculus [16]
  IOP: 27.25 mmHg
Oryctolagus cuniculus [17]
  Change: 14.8%

## CC(C)NCC(O)COc1cccc2ccccc12 (stereo not drawn) [PROPRANOLOL]
Oryctolagus cuniculus [18]
  IOP: 27.6 mmHg
Oryctolagus cuniculus [19]
  IOP: 27.9 mmHg
Oryctolagus cuniculus [1]
  IOP: 29.1 mmHg
Oryctolagus cuniculus [20]
  Concentration: inactive
Oryctolagus cuniculus [21]
  Concentration: inactive
Oryctolagus cuniculus [2]
  IOP: 30.8 mmHg
Oryctolagus cuniculus [3]
  Change: 0%
Oryctolagus cuniculus [22]
  Change: 0.79%
Oryctolagus cuniculus [23]
  IOP: 25.6 mmHg
Oryctolagus cuniculus [24]
  IOP: 29 mmHg
Oryctolagus cuniculus [25]
  Concentration: 0.3 µg/g
Oryctolagus cuniculus [5]
  Change: -5.52%
Oryctolagus cuniculus [6]
  Change: >-9.1%
Oryctolagus cuniculus [26]
  IOP: 25.4 mmHg
Oryctolagus cuniculus [27]
  Concentration: 1.3 µg/g
Oryctolagus cuniculus [28]
  Concentration: 8.1 µg/g
Oryctolagus cuniculus [29]
  Change: 1.18%
Oryctolagus cuniculus [30]
  Change: >-10.39%
Oryctolagus cuniculus [8]
  IOP: 29 mmHg
Oryctolagus cuniculus [9]
  Change: -11.04%
Oryctolagus cuniculus [10]
  Change: -5.84%
Oryctolagus cuniculus [31]
  Concentration: inactive
Oryctolagus cuniculus [32]
  Change: 0%
Oryctolagus cuniculus [11]
  IOP: 28.2 mmHg
Oryctolagus cuniculus [33]
  Concentration: 47.1 µg/g
Oryctolagus cuniculus [34]
  IOP: 25.7 mmHg
Oryctolagus cuniculus [35]
  Concentration: inactive
Oryctolagus cuniculus [36]
  IOP: 27.6 mmHg
Oryctolagus cuniculus [12]
  Change: -1.95%
Oryctolagus cuniculus [37]
  Change: >8.66%
Oryctolagus cuniculus [38]
  Concentration: inactive
Oryctolagus cuniculus [39]
  Change: 0%
Oryctolagus cuniculus [40]
  IOP: 30.2 mmHg
Oryctolagus cuniculus [41]
  Concentration: 14.5 µg/g
Oryctolagus cuniculus [42]
  Change: >9.84%
Oryctolagus cuniculus [43]
  Concentration: inactive
Oryctolagus cuniculus [44]
  Change: -0.79%
Oryctolagus cuniculus [45]
  IOP: 25.7 mmHg
Oryctolagus cuniculus [14]
  IOP: 27.4 mmHg
Oryctolagus cuniculus [46]
  Concentration: inactive
Oryctolagus cuniculus [47]
  Concentration: inactive
Oryctolagus cuniculus [48]
  IOP: 25.2 mmHg
Oryctolagus cuniculus [49]
  Change: 1.18%
Oryctolagus cuniculus [17]
  Change: -8.44%
Oryctolagus cuniculus [50]
  IOP: 25.4 mmHg
Oryctolagus cuniculus [51]
  Concentration: inactive
